Reference: ChEMBL document CHEMBL5678802, “Small-molecule p21-activated kinase inhibitor PF-3758309 is a potent inhibitor of oncogenic signaling and tumor growth” (Proc Natl Acad Sci U S A, 2010)
Activity calls are given as the source filed them. The calls are words filed in the database; no cut-off is given here.

Assays:
[1] = Antiproliferative activity against human Hs 700T cells assessed as inhibition of cell proliferation incubated for 3 days by CellTiter-Glo Luminescent Cell Viability Assay; assay type: functional, cell-based; settings: 72 h
Outline: (§1)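 Cancer cell lines seeded in 384-well plates on day 1; compound added on day 2 and left for 3 days. On day 5 all medium was aspirated, and viable cells were quantified by CellTiter-Glo luminescence, which measures cellular ATP. Dose-dependent effects on proliferation were determined.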

[2] = target: Serine/threonine-protein kinase D2 (Homo sapiens) (UniProt Q9BZL6); assay: Inhibition of human PKD2 (PRKD2) in presence of ATP relative to control; settings: concentration not given here
[3] = tested on: HCT-116; assay: Antitumor activity against human HCT-116 cells xenografted in nude mouse assessed as reduction in STAT6 phosphorylation at Y641 residue at 15 to 150 mg/kg/day administered via pump for 18 hrs by Reverse-Phase protein array analysis; assay type: functional, organism-based; settings: dose 15-150 mg/kg/day
[4] = tested on: NCI-H520; assay: Inhibition of anchorage independent cell growth in human NCI-H520 cells incubated for 6 days by Alamar blue reagent based fluorescence plate reader analysis; assay type: functional; settings: NCI-H520, 144 h
[5] = Antiproliferative activity against human PL45 cells assessed as inhibition of cell proliferation incubated for 3 days by CellTiter-Glo Luminescent Cell Viability Assay; assay type: functional, cell-based; settings: PL45, 72 h
Outline: (§2)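 Cells of each line were plated in 384-well plates on day 1 and exposed to compound from day 2 for 3 days. On day 5 all medium was aspirated. Viable cell number was read by CellTiter-Glo luminescence, which quantifies cellular ATP.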

[6] = In vivo inhibition of PAK4 in nude mouse xenografted with human HCT-116 cells assessed as reduction in phosphorylated GEF-H1 level at 1.1 to 3.3 mg/kg, sc administered for 6 days by ELISA relative to control; assay type: functional; parameters: scale not given: the % may be the effect or the level left; settings: dose 1.1-3.3 mg/kg, time 6 day
[7] = tested on: NCI-H226; assay: Antiproliferative activity against human NCI-H226 cells assessed as inhibition of cell proliferation incubated for 3 days by CellTiter-Glo Luminescent Cell Viability Assay; assay type: functional, cell-based; settings: NCI-H226, 72 h; outline: as §2
[8] = tested on: HCT-116; assay: Antitumor activity against human HCT-116 cells xenografted in nude mouse assessed as reduction in total Myc level at 15 to 150 mg/kg/day administered via pump for 18 hrs by Reverse-Phase protein array analysis; assay type: functional, organism-based; settings: dose 15-150 mg/kg/day
[9] = tested on: HCT-116; assay: Antitumor activity against human HCT-116 cells xenografted in nude mouse assessed as inhibition of [3H]FLT uptake at 15 mg/kg, po administered twice a day for 6 days and measured after 2 hrs post [3H]FLT administration by scintillation counter analysis relative to control; assay type: functional; settings: HCT-116, 144 h, time 6 day
Outline: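 HCT116 xenograft mice (tumors 300–350 mm3, n = 5 per group) received oral vehicle or compound, with harvests on days 2, 3 and 6. Isoflurane-anesthetized mice were given [3H]FLT (15 nCi/g, i.p.) 2 h before killing. Tumor and liver were weighed, solubilized and scintillation-counted. SUV = C/(ID/W), and uptake is reported as the tumor-to-liver SUV ratio.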

[10] = target: T1, Protein kinase C beta type (Homo sapiens, UniProt P05771); assay: Inhibition of human PKCbeta1 in presence of ATP relative to control; settings: concentration not given here
Target sequence in this assay (P05771 2-671 limits assumed): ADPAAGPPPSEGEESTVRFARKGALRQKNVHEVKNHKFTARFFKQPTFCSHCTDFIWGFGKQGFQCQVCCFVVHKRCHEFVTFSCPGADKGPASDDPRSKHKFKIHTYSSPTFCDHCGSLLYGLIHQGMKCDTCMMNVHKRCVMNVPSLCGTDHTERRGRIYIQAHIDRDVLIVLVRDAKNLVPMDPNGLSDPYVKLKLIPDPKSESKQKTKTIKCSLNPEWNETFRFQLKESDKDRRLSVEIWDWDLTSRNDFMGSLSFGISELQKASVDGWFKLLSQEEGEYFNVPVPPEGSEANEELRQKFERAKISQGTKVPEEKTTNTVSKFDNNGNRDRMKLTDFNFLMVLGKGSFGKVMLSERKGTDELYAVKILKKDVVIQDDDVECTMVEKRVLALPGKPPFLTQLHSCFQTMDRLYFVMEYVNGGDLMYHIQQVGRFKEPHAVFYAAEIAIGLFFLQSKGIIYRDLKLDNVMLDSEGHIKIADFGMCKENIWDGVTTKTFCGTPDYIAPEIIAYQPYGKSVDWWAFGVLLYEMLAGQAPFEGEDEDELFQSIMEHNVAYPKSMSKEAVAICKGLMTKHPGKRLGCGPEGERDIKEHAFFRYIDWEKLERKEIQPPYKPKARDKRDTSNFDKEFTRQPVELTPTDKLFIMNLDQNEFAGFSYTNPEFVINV

[11] = tested on: HCT-116; assay: Antitumor activity against human HCT-116 cells xenografted in nude mouse assessed as increase in caspase 3 activation at 15 to 25 mg/kg, po administered twice daily for 6 days by immunohistochemical analysis; assay type: functional, organism-based; settings: dose 15-25 mg/kg, time 6.0 day
Outline: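 HCT116 cells (2 × 10^6 in 0.15 mL 1:1 Matrigel:PBS) were implanted s.c. in nude mice. At 300–350 mm3, mice were randomized into groups of five and dosed orally twice daily with vehicle, 15 or 25 mg/kg. Tumors were harvested on days 2, 3 and 6, paraformaldehyde-fixed and IHC-stained for caspase 3 (1:200). Three serial sections were scored 0–4 (0 = <2% to 4 = >7% positive cells).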

[12] = tested on: HT-29; assay: Antiproliferative activity against human HT-29 cells assessed as inhibition of cell proliferation incubated for 3 days by CellTiter-Glo Luminescent Cell Viability Assay; assay type: functional, cell-based; settings: HT-29, 72 h; outline: as §1
[13] = tested on: HCT-116; assay: Antitumor activity against human HCT-116 cells xenografted in nude mouse assessed as unbound drug concentration for inhibition of tumor growth at 0.12 to 3.3 mg/kg administered via pump for 9 days; assay type: functional; settings: dose 0.12-3.3 mg/kg; time 9 day
[14] = tested on: HuP-T4; assay: Antiproliferative activity against human HuP-T4 cells assessed as inhibition of cell proliferation incubated for 3 days by CellTiter-Glo Luminescent Cell Viability Assay; assay type: functional, cell-based; settings: HuP-T4, 72 h; outline: as §1
[15] = tested on: HCC1806; assay: Antiproliferative activity against human HCC1806 cells assessed as inhibition of cell proliferation incubated for 3 days by CellTiter-Glo Luminescent Cell Viability Assay; assay type: functional, cell-based; settings: HCC1806, 72 h; outline: as §1
[16] = tested on: NCI-H1666; assay: Inhibition of anchorage independent cell growth in human NCI-H1666 cells incubated for 6 days by Alamar blue reagent based fluorescence plate reader analysis; assay type: functional; settings: NCI-H1666, 144 h
[17] = tested on: HuP-T3; assay: Antiproliferative activity against human HuP-T3 cells assessed as inhibition of cell proliferation incubated for 3 days by CellTiter-Glo Luminescent Cell Viability Assay; assay type: functional, cell-based; settings: HuP-T3, 72 h; outline: as §1
[18] = target: T1, Protein kinase C beta type; assay: Inhibition of human PKCbeta1 in presence of ATP
Target sequence in this assay (P05771 whole entry): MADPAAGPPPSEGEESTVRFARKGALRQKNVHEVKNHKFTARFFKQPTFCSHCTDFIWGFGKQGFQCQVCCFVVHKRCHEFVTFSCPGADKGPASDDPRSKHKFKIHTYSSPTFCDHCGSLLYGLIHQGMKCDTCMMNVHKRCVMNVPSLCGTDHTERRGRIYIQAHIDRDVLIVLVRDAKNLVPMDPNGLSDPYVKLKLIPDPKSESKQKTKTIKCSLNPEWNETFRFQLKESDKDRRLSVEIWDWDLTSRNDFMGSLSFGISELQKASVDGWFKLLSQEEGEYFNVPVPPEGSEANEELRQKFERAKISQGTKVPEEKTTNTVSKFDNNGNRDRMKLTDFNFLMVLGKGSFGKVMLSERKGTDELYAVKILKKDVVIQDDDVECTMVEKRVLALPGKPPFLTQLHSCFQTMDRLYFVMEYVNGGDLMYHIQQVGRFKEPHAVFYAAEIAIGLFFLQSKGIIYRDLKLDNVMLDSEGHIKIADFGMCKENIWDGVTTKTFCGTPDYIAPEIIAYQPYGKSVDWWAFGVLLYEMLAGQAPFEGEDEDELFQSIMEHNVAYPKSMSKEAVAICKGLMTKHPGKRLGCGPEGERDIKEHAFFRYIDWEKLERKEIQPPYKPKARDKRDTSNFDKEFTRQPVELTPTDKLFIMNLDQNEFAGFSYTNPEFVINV

[19] = tested on: PSN1; assay: Antiproliferative activity against human PSN1 cells assessed as inhibition of cell proliferation incubated for 3 days by CellTiter-Glo Luminescent Cell Viability Assay; assay type: functional, cell-based; settings: PSN1, 72 h; outline: as §2
[20] = tested on: GTL 16 cell line; assay: Antitumor activity against human GTL-16 cell line xenografted in nude mouse assessed as tumor growth inhibition at 20 mg/kg, po administered once daily for 9 to 18 days relative to control; assay type: functional; settings: time 9-18 day, read-out: TGI
Outline: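 Tumor cells were implanted s.c. into the right flank of female nu/nu nude mice aged 6–8 weeks. Animals were randomized into treatment groups once tumors were established (example: day 8 postimplant, about 170 mm3, animals >22 g). Compound in 0.5% methylcellulose was given by oral gavage. Tumors were measured with calipers two to three times per week.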

[21] = target: T1, Protein kinase C beta type; assay: Inhibition of human PKCbeta-II in presence of ATP relative to control; settings: concentration not given here
Target sequence in this assay (P05771 2-671 limits assumed): as the sequence (P05771 2-671 limits assumed) above

Sequence of Serine/threonine-protein kinase D2 (Homo sapiens) (Q9BZL6 whole entry): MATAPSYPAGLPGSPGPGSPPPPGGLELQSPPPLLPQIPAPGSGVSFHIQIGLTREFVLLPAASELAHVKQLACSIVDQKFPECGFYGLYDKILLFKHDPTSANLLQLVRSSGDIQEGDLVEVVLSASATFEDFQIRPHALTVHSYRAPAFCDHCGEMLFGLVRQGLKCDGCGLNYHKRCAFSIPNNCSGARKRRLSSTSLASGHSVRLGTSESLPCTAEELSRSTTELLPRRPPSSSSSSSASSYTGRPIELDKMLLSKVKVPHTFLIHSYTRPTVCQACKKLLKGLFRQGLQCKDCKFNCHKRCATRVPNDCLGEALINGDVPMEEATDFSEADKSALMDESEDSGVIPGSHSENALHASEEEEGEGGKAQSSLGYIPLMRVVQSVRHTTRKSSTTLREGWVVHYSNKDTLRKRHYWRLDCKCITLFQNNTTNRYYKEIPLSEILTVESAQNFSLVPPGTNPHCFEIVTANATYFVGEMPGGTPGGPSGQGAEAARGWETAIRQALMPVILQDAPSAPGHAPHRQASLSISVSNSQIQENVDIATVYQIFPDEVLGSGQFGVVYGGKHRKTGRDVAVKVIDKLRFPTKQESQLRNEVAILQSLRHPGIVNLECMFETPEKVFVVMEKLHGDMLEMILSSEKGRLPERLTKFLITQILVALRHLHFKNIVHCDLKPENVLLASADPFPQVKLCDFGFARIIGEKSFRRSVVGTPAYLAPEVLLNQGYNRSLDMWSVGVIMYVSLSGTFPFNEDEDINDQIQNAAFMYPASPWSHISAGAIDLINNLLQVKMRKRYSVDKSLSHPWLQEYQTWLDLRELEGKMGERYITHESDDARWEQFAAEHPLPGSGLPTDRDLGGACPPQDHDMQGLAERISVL

inhibition [2]: 96% | IC50 [4]: 1.13 nM | IC50 [7]: 9.3 nM | inhibition [10]: 71% | IC50 [12]: 4.3 nM | IC50 [15]: 1.2 nM | IC50 [16]: 6.25 nM | IC50 [18]: 280 nM | inhibition [21]: 90%
Structure (SMILES): Cc1nc(Nc2n[nH]c3c2CN(C(=O)N[C@H](CN(C)C)c2ccccc2)C3(C)C)c2sccc2n1 [PF-03758309]
IC50 [1]: 2380 nM | Activity [3]: Active | IC50 [5]: 53 nM | Activity [6]: 54% | Activity [8]: Active | inhibition in vivo at 15 mg/kg [9]: 32.5% | Activity [11]: Active | fIC50 [13]: 0.4 nM | IC50 [14]: 231 nM | IC50 [17]: 280 nM | IC50 [19]: 34 nM | inhibition in vivo at 20 mg/kg [20]: 28%
